Data from ChEMBL document CHEMBL4011638, “Semisynthetic Flavone-Derived Antimicrobials with Therapeutic Potential against Methicillin-Resistant Staphylococcus aureus (MRSA)” (J Med Chem, 2017).
≈ marks a conversion by molar mass, not a printed value. Calls of active or inactive are those of the source. The calls are words filed in the database; no cut-off is given here.

Assays:
Staphylococcus aureus [1] = experiment: Antibacterial activity against methicillin-resistant Staphylococcus aureus DM 21455 after 24 hrs by broth microdilution method; format: functional; conditions: DM 21455, 24 h
In short: (§1)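 Broth microdilution per CLSI in cation-adjusted Mueller−Hinton broth, in tubes. Compounds dissolved in H2O or DMF, then diluted in PBS to 1000 μg/mL stocks. Serial 2-fold dilutions were made, with final DMF 2.5%. Organisms were grown on TSA at 35 °C for 20 h and adjusted to ~5× 10^5 CFU/mL. Tubes were incubated at 35 °C for 24 h. MIC was the lowest concentration with no visible growth versus control. Biological replicates.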

Staphylococcus aureus [2] = experiment: Antibacterial activity against Staphylococcus aureus DM4001R after 24 hrs by broth microdilution method; format: functional; in short: as §1
Bacillus cereus = experiment: Antibacterial activity against Bacillus cereus ATCC 11778 after 24 hrs by broth microdilution method; format: functional; conditions: ATCC 11778, 24 h
In short: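 MIC by CLSI broth microdilution in cation-adjusted Mueller–Hinton broth, tubes. Compounds in H2O or DMF, diluted in PBS to 1000 μg/mL stocks, then serial 2-fold dilutions (final DMF 2.5%). Inoculum ~5×10^5 CFU/mL from TSA plates grown 35 °C 20 h. Incubation 35 °C 24 h; MIC = no visible growth vs control. Biological replicates.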

Staphylococcus aureus [3] = experiment: Induction of plasma membrane permeability in methicillin-resistant Staphylococcus aureus DM9808R assessed as increase in fluorescence intensity at 12.5 ug/ml measured every 1 sec for 50 mins by SYTOX green dye based fluorimetric assay; format: functional
In short: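 Exponential-phase MRSA DM9808R grown on TSA, washed twice and resuspended in PBS (10 mM, pH 7) to OD600 0.2. Cells were loaded with 0.3 μM SYTOX Green in the dark until fluorescence stabilized. Test samples were then added (final DMF 0.5%). Fluorescence at ex 504/em 523 nm was recorded every 1 s for 50 min. Biological replicates.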

Lipid bilayer = experiment: Membrane permeabilization activity in DOPE/DOPG large unilamellar liposomes assessed as leakage of calcein at 1:4 to 1:8 compound to lipid ratio by fluorescence assay
Staphylococcus aureus [4] = experiment: Antibacterial activity against methicillin-resistant Staphylococcus aureus DM 9808R after 24 hrs by broth microdilution method; format: functional; in short: as §1
Staphylococcus aureus [5] = experiment: Ratio of MIC for Staphylococcus aureus ATCC 29213 after […] passages to MIC for Staphylococcus aureus ATCC 29213; format: functional
In short: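 Serial passage. Initial MIC was determined against S. aureus ATCC29213 by broth microdilution. Bacteria from duplicate tubes at 0.5× MIC were diluted to ~5 × 10^5 CFU/mL for the next MIC round. Each round was incubated at 35 °C for 24 h and the fold increase in MIC recorded. Gatifloxacin and norfloxacin served as comparators. Repeated for 17 passages, biological replicates.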

Staphylococcus aureus [6] = experiment: Antibacterial activity against methicillin-resistant Staphylococcus aureus DB57964 after 24 hrs by broth microdilution method; format: functional; conditions: DB57964, 24 h; in short: as §1
Staphylococcus aureus [7] = experiment: Antibacterial activity against methicillin-resistant Staphylococcus aureus ATCC 43300 after 24 hrs by broth microdilution method; format: functional; conditions: ATCC 43300, 24 h; in short: as §1
Staphylococcus aureus [8] = experiment: Antibacterial activity against methicillin-sensitive Staphylococcus aureus ATCC 29213 after 24 hrs by broth microdilution method; format: functional; conditions: ATCC 29213, 24 h; in short: as §1
Staphylococcus aureus [9] = experiment: Antibacterial activity against methicillin-resistant Staphylococcus aureus DB68004 after 24 hrs by broth microdilution method; format: functional; conditions: DB68004, 24 h; in short: as §1
Staphylococcus aureus [10] = experiment: Antibacterial activity against methicillin-resistant Staphylococcus aureus BAA-38 after 24 hrs by broth microdilution method; format: functional; conditions: BAA-38, 24 h; in short: as §1
Staphylococcus aureus [11] = experiment: Antibacterial activity against methicillin-sensitive Staphylococcus aureus DM4400R after 24 hrs by broth microdilution method; format: functional; in short: as §1
[12] = Ratio of HC50 for New Zealand white rabbit RBC to MIC for methicillin-sensitive Staphylococcus aureus DM4583R
In short: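 HC50 measured on fresh New Zealand white rabbit RBCs, washed three times in PBS, at 4% v/v final. Cells were incubated with 2-fold serial dilutions (DMF final 0.5%) at 37 °C for 1 h, then centrifuged. Supernatant absorbance was read at 576 nm, with PBS as 0% and 2% Triton X-100 as 100% lysis. HC50 is the concentration lysing 50% of cells, divided by MIC from broth microdilution.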

Staphylococcus aureus [13] = experiment: Antibacterial activity against methicillin-sensitive Staphylococcus aureus DM4299 after 24 hrs by broth microdilution method; format: functional; conditions: DM4299, 24 h; in short: as §1
Staphylococcus aureus [14] = experiment: Antibacterial activity against methicillin-resistant Staphylococcus aureus DB6506 after 24 hrs by broth microdilution method; format: functional; conditions: DB6506, 24 h; in short: as §1
Staphylococcus aureus [15] = experiment: Antibacterial activity against methicillin-sensitive Staphylococcus aureus ATCC 29737 after 24 hrs by broth microdilution method; format: functional; conditions: ATCC 29737, 24 h; in short: as §1
Staphylococcus aureus [16] = experiment: Antibacterial activity against methicillin-sensitive Staphylococcus aureus ATCC 6538 after 24 hrs by broth microdilution method; format: functional; conditions: ATCC 6538, 24 h; in short: as §1
Staphylococcus aureus [17] = experiment: Antibacterial activity against methicillin-resistant Staphylococcus aureus ATCC 700699 after 24 hrs by broth microdilution method; format: functional; conditions: ATCC 700699, 24 h; in short: as §1
Staphylococcus aureus [18] = experiment: Antibacterial activity against methicillin-sensitive Staphylococcus aureus DM4583R after 24 hrs by broth microdilution method; format: functional; in short: as §1

Row | Molecule | MIC (Staphylococcus aureus [1]) | MIC (Staphylococcus aureus [2]) | MIC (Bacillus cereus) | Activity (Staphylococcus aureus [3]) | Activity (Lipid bilayer) [%] | MIC (Staphylococcus aureus [4]) | Ratio (Staphylococcus aureus [5]) | MIC (Staphylococcus aureus [6]) [µg/mL] | MIC (Staphylococcus aureus [7]) [µg/mL] | MIC (Staphylococcus aureus [8]) [µg/mL] | MIC (Staphylococcus aureus [9]) [µg/mL] | MIC (Staphylococcus aureus [10]) [µg/mL] | MIC (Staphylococcus aureus [11]) [µg/mL] | Ratio [12] | MIC (Staphylococcus aureus [13]) [µg/mL] | MIC (Staphylococcus aureus [14]) [µg/mL] | MIC (Staphylococcus aureus [15]) [µg/mL] | MIC (Staphylococcus aureus [16]) [µg/mL] | MIC (Staphylococcus aureus [17]) [µg/mL] | MIC (Staphylococcus aureus [18]) [µg/mL]
1 | COC(=O)[C@H](CCCCN)NC(=O)COc1cc(O)c2c(=O)c(OCC(=O)N[C@@H](CCCCN)C(=O)OC)c(-c3ccc(OC)cc3)oc2c1CC=C(C)C | 32.5 µM | 32.5 µM | 32.5 µM | Active | 30 | 32.5 µM | – | – | – | – | – | – | – | – | – | – | – | – | – | –
2 | CCN(CC)CCCCCCOc1cc(O)c2c(=O)c(OCCCCCCN(CC)CC)c(-c3ccc(OC)cc3)oc2c1CC=C(C)C | 3.13 µg/mL | 6.25 µg/mL | 12.5 µg/mL | – | – | 3.13 µg/mL | – | – | – | – | – | – | – | – | – | – | – | – | – | –
3 | COC(=O)[C@H](CCCNC(=N)N)NC(=O)[C@H](CCCNC(=N)N)NC(=O)COc1cc(O)c2c(=O)c(OCC(=O)N[C@@H](CCCNC(=N)N)C(=O)N[C@@H](CCCNC(=N)N)C(=O)OC)c(-c3ccc(OC)cc3)oc2c1CC=C(C)C | 11 µM | 5.5 µM | 11 µM | – | – | 5.5 µM | – | – | – | – | – | – | – | – | – | – | – | – | – | –
4 | COC(=O)[C@H](CCCNC(=N)N)NC(=O)COc1cc(O)c2c(=O)c(O)c(-c3ccc(OC)cc3)oc2c1CC=C(C)C | 10.4 µM | 5.2 µM | 10.4 µM | – | – | 5.2 µM | – | – | – | – | – | – | – | – | – | – | – | – | – | –
5 | CCn1cc(C(=O)O)c(=O)c2cc(F)c(N3CCNCC3)cc21 [NORFLOXACIN] | – | – | – | – | – | – | 128 | – | – | – | – | – | – | – | – | – | – | – | – | –
6 | H-GIGKFLKKAKKFGKAFVKILKK-OH | – | – | – | – | – | – | – | 16 to 64 | 16 to 64 | 16 to 64 | 16 to 64 | 16 to 64 | 16 to 64 | 2 to 8 | 16 to 64 | 16 to 64 | 16 to 64 | 16 to 64 | 16 to 64 | 16 to 64
7 | CN[C@H](CC(C)C)C(=O)N[C@H]1C(=O)N[C@@H](CC(N)=O)C(=O)N[C@H]2C(=O)N[C@H]3C(=O)N[C@H](C(=O)N[C@H](C(=O)O)c4cc(O)cc(O)c4-c4cc3ccc4O)[C@H](O)c3ccc(c(Cl)c3)Oc3cc2cc(c3O[C@@H]2O[C@H](CO)[C@@H](O)[C@H](O)[C@H]2O[C@H]2C[C@](C)(N)[C@H](O)[C@H](C)O2)Oc2ccc(cc2Cl)[C@H]1O [VANCOMYCIN] | 1.1 µM | 1.1 µM | 1.1 µM | – | – | 2.2 µM | – | 0.78 (≈ 0.538 µM) | 0.78 (≈ 0.538 µM) | 1.56 (≈ 1.08 µM) | 1.56 (≈ 1.08 µM) | 1.56 (≈ 1.08 µM) | 0.78 (≈ 0.538 µM) | – | 1.56 (≈ 1.08 µM) | 0.78 (≈ 0.538 µM) | 0.78 (≈ 0.538 µM) | 0.78 (≈ 0.538 µM) | 1.56 (≈ 1.08 µM) | 1.56 (≈ 1.08 µM)
8 | COc1ccc(-c2oc3c(CC=C(C)C)c(OCC(=O)N[C@@H](CCCNC(=N)N)C(=O)OC(C)(C)C)cc(O)c3c(=O)c2OCC(=O)N[C@@H](CCCNC(=N)N)C(=O)OC(C)(C)C)cc1 | 6.8 µM | 3.4 µM | 3.4 µM | – | – | 3.4 µM | – | – | – | – | – | – | – | – | – | – | – | – | – | –
9 | COc1ccc(-c2oc3c(CC=C(C)C)c(O)cc(O)c3c(=O)c2O)cc1 [ICARITIN] | 50 µg/mL | 50 µg/mL | 136 µM | inactive | < 5 | 50 µg/mL | – | 50 (≈ 136 µM) | 50 (≈ 136 µM) | 50 (≈ 136 µM) | 50 (≈ 136 µM) | 50 (≈ 136 µM) | 50 (≈ 136 µM) | > 8 | 50 (≈ 136 µM) | 50 (≈ 136 µM) | 50 (≈ 136 µM) | 50 (≈ 136 µM) | 50 (≈ 136 µM) | 50 (≈ 136 µM)
